Compounds with a hit are over-represented: about 12% of the library has one in this group of screens.
WT yeast gro inh: growth inhibition of WT yeast, mitochondrial fusion screen | mitochondrial fusion phenotypic screen, WT strain | inhibition, % at 10 µM | hit rate 2.1% among 190,000; in the data active = inhibition above about 58%; tested in S. cerevisiae
Diaph inh CS: inhibits diaphorase or chemically oxidizes, flagging diaphorase assay artifacts; diaphorase resazurin-to-resorufin fluorescence, NADH, 16 min; bacterial (C. kluyveri) enzyme, not human; inhibition, % at 20 µM; hit rate 0.69% among 190,000;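 active = primary screen inhibition at 20 µM above a set limit, cut at about 50% in these data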
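Assay system: diaphorase enzyme from Clostridium kluyveri. Quantity: enzyme working solution with 0.14 U/mL diaphorase. Schedule: reaction incubation of 16 min at room temperature. Technique: resorufin fluorescence, excitation 544 nm, emission 590 nm. Controls: No-NADH positive control and DMSO neutral control.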
Cl transport mod: modulates chloride dependent transport by human KCC2; KCC2 cells, thallium flux FluoZin-2 fluorescence; B-score of Tl+ flux slope (higher = more flux/activation; lower = inhibition) at 10 µM; hit rate 2.2% among 190,000; AID 1456;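 active = thallium flux slope and its plate-corrected score both differing from the plate sample mean at a set confidence after two filtering rounds, in either direction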;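 also: slope of fluorescence scaled to starting intensity during 10 to 20 s after thallium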
ROMK mod: human ROMK K+ channel modulation, primary screen | P48048 | Tet-inducible ROMK, thallium flux fluorescence; actives lie on both sides | B-score at 10 µM | hit rate 2% among 130,000;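 active = signal ratio slope over the read window, or its plate-corrected B-score, at least 3 SD from the plate mean, either direction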;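 also: B-score of the F/F0 ratio slope over 7 to 12 s after thallium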
Target sequence (P48048 whole entry, looked up): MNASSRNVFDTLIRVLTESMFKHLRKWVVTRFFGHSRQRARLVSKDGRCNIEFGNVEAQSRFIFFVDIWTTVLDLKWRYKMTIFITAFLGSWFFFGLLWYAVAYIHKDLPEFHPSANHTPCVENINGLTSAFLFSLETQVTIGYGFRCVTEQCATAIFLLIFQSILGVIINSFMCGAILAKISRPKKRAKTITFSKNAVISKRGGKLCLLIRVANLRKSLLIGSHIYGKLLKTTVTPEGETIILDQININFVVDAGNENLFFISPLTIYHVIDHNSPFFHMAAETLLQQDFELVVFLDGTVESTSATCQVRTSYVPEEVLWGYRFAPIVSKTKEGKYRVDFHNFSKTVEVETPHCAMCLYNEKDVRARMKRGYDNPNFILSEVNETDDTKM
Diaphorase act: activates diaphorase or chemically reduces, flagging diaphorase assay artifacts; Diaphorase/resazurin coupled assay, resorufin fluorescence, 16 min; active compounds read high; 1 = vehicle wells, 0 = NADH-free wells; activation factor at 20 µM; hit rate 0.005% among 190,000; AID 1229;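 active = diaphorase activity raised at least twofold by the compound at 20 µM; inactive = activation factor below 2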
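Test system: Clostridium kluyveri diaphorase, purified enzyme; input: enzyme 0.07 U/mL final; buffer or medium: 50 mM HEPES pH 7.4 with 4.542 mM MgCl2, 0.005% Tween 20; also added: 0.114 mM NADH and 0.1 mM resazurin, final amounts; schedule: 16 min enzyme reaction, ambient temperature; technique: fluorescence of resorufin, 544 nm excitation, 590 nm emission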
L major viab: inhibitors of Leishmania major promastigote growth; Leishmania major promastigotes, resazurin fluorescence viability; inhibition, % at 10 µM; hit rate 9% among 200,000; AID 1063; in the data active = inhibition above about 50%;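 also: promastigotes grown with compound for 44 hours at 28 °C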
Numbers stand for hits; . = inactive; / = not tested or not shown.

SMILES	WT yeast gro inh	Diaph inh CS	Cl transport mod	ROMK mod	Diaphorase act	L major viab
CCOC(=O)C1CCN(C(c2cc3c(C)ccc(C)c3[nH]c2=O)c2nnnn2C2CCCCC2)CC1 (configuration not stated)	.	.	/	.	.	99
Cc1nn(C)cc1CN1CCCC(C(=O)c2ccc(-c3ccccc3)c(F)c2)C1 (configuration not stated)	.	.	/	.	.	97
O=C(/C=C/c1cccc([N+](=O)[O-])c1)NC(=S)Nc1ccccc1C(=O)O	.	.	.	.	.	.
CN(C)S(=O)(=O)c1ccc(C(=O)Nc2nnc(-c3ccc4c(c3)CCCC4)o2)cc1	68.5	.	8.08	/	.	98.5
CN1/C(=C\C(=O)CN2C(=O)NC3(CCCCCC3)C2=O)C(C)(C)c2ccccc21	.	.	-3.63	-2.82	.	96.0
Cn1c(=O)c2c(nc(CN3CCN(Cc4ccccc4)CC3)n2Cc2cccc(Cl)c2)n(C)c1=O	.	.	.	/	.	.
CS(=O)(=O)N(CC(=O)N1CCN(C(c2ccccc2)c2ccccc2)CC1)C1CCCCC1	.	.	/	.	.	92
O=C1C2C3C=CC(c4ccccc4)(C2C(=O)N1c1cccc(Cl)c1)C1C(=O)N(c2cccc(Cl)c2)C(=O)C31 (configuration not stated)	.	.	.	/	.	68
O=C(N=Nc1c(O)[nH]c2ccc(Br)cc12)c1cc(-c2cccs2)nc2ccccc12	.	.	.	.	.	.
O=C(NCC1CCCN(Cc2cccc(OCCO)c2)C1)c1ccc(F)cc1 (configuration not stated)	.	.	/	.	.	.
Cc1[nH]n(-c2ccccc2)c(=O)c1C1(C(F)(F)F)C(=O)N(c2ccc(F)cc2)C2=C1C(=O)CC(C)(C)C2 (configuration not stated)	.	.	.	.	.	.
COc1ccc(C2Nc3ccccc3C(=O)N2O)cc1CN1CCOCC1 (configuration not stated)	.	.	.	/	.	.
CCOCCCNC(=O)/C(C#N)=C/c1ccc([N+](=O)[O-])o1	91	.	.	.	.	101
Cc1cc(C)c(OCC(=O)Nc2nc3ccccc3[nH]2)c(C)c1	.	.	.	.	.	.
COc1ccccc1NC(=O)COC(=O)c1ccc([N+](=O)[O-])s1	95	.	.	.	.	.
COc1ccc([N+](=O)[O-])cc1NC(=O)CSCc1ccc(Br)cc1	.	.	.	.	.	.
Cc1ccccc1OCC(=O)N/N=C/c1cccn1C	.	.	.	/	.	.
Fc1cccc(C2NN=C(c3ccccc3)S2)c1 (configuration not stated)	.	.	26	.	.	.
Cc1ccc(/C=N/n2c(COc3ccccc3)n[nH]c2=S)o1	.	.	.	.	.	.
COC(=O)C1CCN(Cc2ccc(OCCCN3CCN(c4ccc([N+](=O)[O-])cc4)CC3)cc2)CC1	.	.	.	.	.	96
Cc1ccc(S(=O)(=O)N(CC(=O)N2CCN(c3ccccc3F)CC2)C2CCCCC2)cc1	.	.	/	.	.	97
CN(CCCNC(=O)CSc1cc(=O)n(C)c2ccc(Cl)cc12)Cc1ccccc1	.	.	.	/	.	58
CCOc1ccccc1NC(=S)NC1CCCCC1	.	.	.	.	.	92
C#CCn1c(=NC(=O)CN2C(=O)CCC2=O)sc2cccc(C)c21	.	.	/	/	.	.
C=CCOc1ccc(C2C(C#N)=C(N)N(Nc3ccccc3)C3=C2C(=O)CCC3)cc1OC (configuration not stated)	.	.	.	.	.	96
SMILES	WT yeast gro inh	Diaph inh CS	Cl transport mod	ROMK mod	Diaphorase act	L major viab
Cc1ccc(CN2CCN(C3CCCC3)C(CCO)C2)s1 (configuration not stated)	.	.	.	.	.	.
CCOc1ccc(C(=O)NC(=S)Nc2ccccc2OC)cc1[N+](=O)[O-]	.	.	.	/	.	.
Cc1cccc(NC2=C/C(=N/S(=O)(=O)c3cccs3)c3ccccc3C2=O)c1	.	.	.	.	.	.
CCn1c(NC(=S)Nc2ccccc2)nc2ccccc21	.	.	13	/	.	84
CC(C)CN1C(=O)/C(=C(/C#N)C(=O)NC2CCCCC2)c2ccccc21	.	.	.	.	.	97
CCCN1C2=NCCN2c2ccccc21	.	.	.	/	.	.
COc1cccc(OCC(O)CN2CCOCC2)c1 (configuration not stated)	.	.	.	/	.	.
CC1CC(C)CN(c2ncnc3c2cnn3Cc2ccc(Cl)cc2)C1 (configuration not stated)	76	.	/	.	.	.
COc1ccc(/C=C/C(=O)OCC(=O)Nc2ccc(Cl)cn2)cc1	.	.	.	.	.	.
COC(=O)c1c([N+](=O)[O-])c(OC)c(OC)c(OC)c1[N+](=O)[O-]	.	.	.	.	.	.
Cc1cc(C)cc(OCC(=O)NC2CCCc3ccccc32)c1 (configuration not stated)	.	.	.	/	.	.
CS(=O)(=O)N(CC(=O)Nc1ccccc1C(=O)NCCc1ccccc1)c1ccc2c(c1)OCCO2	.	.	.	.	.	99
Cc1cccc(Cn2c(C)nc3c(N)c(C)c(C)cc32)c1	.	.	.	.	.	.
Cc1ccc(OCCCCn2c(CO)nc3ccccc32)cc1	.	.	.	/	.	56.1
COc1cc(/C=N/NC(=O)CC2(C)OCCCO2)ccc1OCc1ccc(Cl)cc1Cl	.	.	.	.	.	.
CCOC(=O)CSc1nnc(NC(=O)c2cc([N+](=O)[O-])cc([N+](=O)[O-])c2)s1	.	.	.	/	.	82
COc1ccccc1CN(Cc1cc2c(C)ccc(C)c2[nH]c1=O)Cc1nnnn1Cc1ccco1	.	.	.	/	.	100
Nc1c(C(=O)O)ccc2c1C(=O)c1ccccc1C2=O	.	.	.	/	.	.
Cc1nnc(N/N=C/c2cccc(OCc3ccc(Cl)c(Cl)c3)c2)n1N	.	.	.	/	.	73
CCOC(=O)c1ccc(NC(=O)c2ccccc2[N+](=O)[O-])cc1	.	.	.	/	.	.
O=C(CSc1nnc(-c2cccs2)o1)Nc1cccc(S(=O)(=O)N2CCCCC2)c1	.	.	.	.	.	51
CCC1=NN2C(=N)/C(=C\c3cccn3-c3ccc(OC)cc3)C(=O)N=C2S1	.	.	.	.	.	.
CC(=O)Nc1ccc(C(C#N)c2ccccc2)cc1 (configuration not stated)	.	.	.	.	.	.
COc1cc(C(=O)OCC(=O)Nc2ccc(C(C)=O)cc2)ccc1OCC(=O)N1CCOCC1	.	.	.	.	.	65.5
CC(Oc1ccccc1Cl)c1nnc(N)s1 (configuration not stated)	.	.	.	.	.	.
O=C(NC1CCCc2ccccc21)C1CCN(S(=O)(=O)c2ccccc2F)CC1 (configuration not stated)	.	.	.	.	.	85
CCn1ccc(C(=O)Nc2cccc(Cl)c2)n1	.	.	.	.	.	.
O=C(COC(=O)c1ccc(N2CCOCC2)c([N+](=O)[O-])c1)Nc1ccc2c(c1)OCO2	.	.	.	.	.	.
COc1ccc(Nc2nc(N)nc(CN3CCc4ccccc4C3)n2)cc1	.	.	.	/	.	.
Clc1ccc(-c2csc(=Nc3cccnc3)n2CCCn2ccnc2)cc1Cl	.	.	.	.	.	99

High-throughput results: PubChem BioAssay, several laboratories
